According to ChEMBL document CHEMBL1153878, “Hansch analysis of veratric acid derivatives as antimicrobial agents” (2009):
≈ marks a conversion by molar mass, not a printed value. Where “and” joins values, the source holds several entries; their conditions need not be identical. Identical values can stand only once.

Assays:
Type in all cases: functional
Escherichia coli = assay: Antibacterial activity against Escherichia coli MTCC 739 by serial dilution method; design: -logMIC: scale not given here
Outline: (§1)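 Tube serial dilution in 1 ml sterile double strength nutrient broth I.P., test range […] per ml. Inoculum: […] of a saline suspension at 10⁵ cfu/ml from a fresh 24-h culture, grown in double strength nutrient broth at 37 ± 1 °C. […] Exact MIC refined by further dilution of the stock.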

Bacillus subtilis = assay: Antibacterial activity against Bacillus subtilis MTCC 2423 by serial dilution method; design: -logMIC: unit not given here; outline: as §1
Aspergillus niger = assay: Antifungal activity against Aspergillus niger MTCC 2425 by serial dilution method; design: -logMIC: scale not given here
Candida albicans = assay: Antifungal activity against Candida albicans MTCC 227 by serial dilution method; design: -logMIC: unit not given here
Staphylococcus aureus = assay: Antibacterial activity against Staphylococcus aureus MTCC 1430 by serial dilution method; design: -logMIC: scale not given here; outline: as §1
[1] = Escherichia coli, MTCC 739, read-out: MIC
[2] = Bacillus subtilis, MTCC 2423, read-out: MIC
[3] = Aspergillus niger, MTCC 2425, read-out: MIC
[4] = Candida albicans, MTCC 227, read-out: MIC
[5] = Staphylococcus aureus, MTCC 1430, read-out: MIC

| Structure (SMILES) | -logMIC (Escherichia coli) | MIC (Escherichia coli) | MIC (Escherichia coli; [1]) | -logMIC (Bacillus subtilis) | MIC (Bacillus subtilis) | MIC (Bacillus subtilis; [2]) | -logMIC (Aspergillus niger) | MIC (Aspergillus niger) | MIC (Aspergillus niger; [3]) | -logMIC (Candida albicans) | MIC (Candida albicans) | MIC (Candida albicans; [4]) | -logMIC (Staphylococcus aureus) | MIC (Staphylococcus aureus) | MIC (Staphylococcus aureus; [5]) |
| --- | --- | --- | --- | --- | --- | --- | --- | --- | --- | --- | --- | --- | --- | --- | --- |
| COc1ccc(C(=O)OCC(C)C)cc1OC | 1.17 and 1.1 | 19 µg/mL (≈ 79.7 µM) | 16 µg/mL (≈ 67.1 µM) | 1.23 and 1.17 | 16 µg/mL (≈ 67.1 µM) | 14 µg/mL (≈ 58.8 µM) | 1.28 and 1.17 | 16 µg/mL (≈ 67.1 µM) | 12.5 µg/mL (≈ 52.5 µM) | 1.25 and 1.34 | 11 µg/mL (≈ 46.2 µM) | 13.5 µg/mL (≈ 56.7 µM) | 1.08 and 1.1 | 19 µg/mL (≈ 79.7 µM) | 20 µg/mL (≈ 83.9 µM) |
| COc1ccc(C(=O)Nc2ccc(Cl)cc2)cc1OC | 1.39 | – | 12 µg/mL (≈ 41.1 µM) | 1.28 | – | 15 µg/mL (≈ 51.4 µM) | 1.3 | – | 14.5 µg/mL (≈ 49.7 µM) | 1.34 | – | 13.5 µg/mL (≈ 46.3 µM) | 1.19 | – | 19 µg/mL (≈ 65.1 µM) |
| O=C(O)c1cn(C2CC2)c2cc(N3CCNCC3)c(F)cc2c1=O [CIPROFLOXACIN] | 3.33 | – | – | 3.33 | – | – | – | – | – | – | – | – | 3.33 | – | – |
| COc1ccc(C(=O)OC(C)(C)C)cc1OC | 1.08 | – | 20 µg/mL (≈ 83.9 µM) | 1.2 | – | 15 µg/mL (≈ 63 µM) | 1.3 | – | 12 µg/mL (≈ 50.4 µM) | 1.38 | – | 10 µg/mL (≈ 42 µM) | 1.08 | – | 20 µg/mL (≈ 83.9 µM) |
| COc1ccccc1NC(=O)c1ccc(OC)c(OC)c1 | 1.23 | – | 17 µg/mL (≈ 59.2 µM) | 1.34 | – | 13 µg/mL (≈ 45.2 µM) | 1.32 | – | 14 µg/mL (≈ 48.7 µM) | 1.29 | – | 15 µg/mL (≈ 52.2 µM) | 1.23 | – | 17 µg/mL (≈ 59.2 µM) |
| COc1ccc(C(=O)OCc2ccccc2)cc1OC | 1.18 | – | 18 µg/mL (≈ 66.1 µM) | 1.34 | – | 12.5 µg/mL (≈ 45.9 µM) | 1.29 | – | 14 µg/mL (≈ 51.4 µM) | 1.3 | – | 13.5 µg/mL (≈ 49.6 µM) | 1.1 | – | 21.5 µg/mL (≈ 79 µM) |
| COc1ccc(C(=O)Nc2ccc(Br)cc2)cc1OC | 1.25 | – | 19 µg/mL (≈ 56.5 µM) | 1.4 | – | 13 µg/mL (≈ 38.7 µM) | 1.44 | – | 12.5 µg/mL (≈ 37.2 µM) | 1.34 | – | 15 µg/mL (≈ 44.6 µM) | 1.25 | – | 19 µg/mL (≈ 56.5 µM) |
| COc1ccc(C(=O)N2CCCCC2)cc1OC | 1.1 | – | 20 µg/mL (≈ 80.2 µM) | 1.33 | – | 12 µg/mL (≈ 48.1 µM) | 1.28 | – | 13 µg/mL (≈ 52.1 µM) | 1.25 | – | 14 µg/mL (≈ 56.2 µM) | 1.15 | – | 17.5 µg/mL (≈ 70.2 µM) |
| C=CCOC(=O)c1ccc(OC)c(OC)c1 | 1.1 | – | 18 µg/mL (≈ 81 µM) | 1.25 | – | 12.5 µg/mL (≈ 56.2 µM) | 1.2 | – | 14 µg/mL (≈ 63 µM) | 1.1 | – | 18 µg/mL (≈ 81 µM) | 1 | – | 22 µg/mL (≈ 99 µM) |
| COc1ccc(C(=O)NN)cc1OC | 0.93 | – | 23 µg/mL (≈ 117 µM) | 1.15 | – | 14 µg/mL (≈ 71.4 µM) | 1.12 | – | 15 µg/mL (≈ 76.5 µM) | 1.15 | – | 14 µg/mL (≈ 71.4 µM) | 0.93 | – | 23 µg/mL (≈ 117 µM) |
| COc1ccc(C(=O)Oc2ccccc2)cc1OC | 1.21 | – | 16 µg/mL (≈ 61.9 µM) | 1.27 | – | 14 µg/mL (≈ 54.2 µM) | 1.34 | – | 11.5 µg/mL (≈ 44.5 µM) | 1.3 | – | 12.5 µg/mL (≈ 48.4 µM) | 1.15 | – | 18 µg/mL (≈ 69.7 µM) |
| CCCNC(=O)c1ccc(OC)c(OC)c1 | 1.08 | – | 19 µg/mL (≈ 85.1 µM) | 1.23 | – | 13 µg/mL (≈ 58.2 µM) | 1.28 | – | 12 µg/mL (≈ 53.7 µM) | 1.25 | – | 12.5 µg/mL (≈ 56 µM) | 1.08 | – | 19 µg/mL (≈ 85.1 µM) |
| COc1ccc(C(=O)Nc2ccc([N+](=O)[O-])cc2)cc1OC | 1.16 | – | 21 µg/mL (≈ 69.5 µM) | 1.41 | – | 11.5 µg/mL (≈ 38 µM) | 1.35 | – | 13 µg/mL (≈ 43 µM) | 1.32 | – | 14 µg/mL (≈ 46.3 µM) | 1.25 | – | 17 µg/mL (≈ 56.2 µM) |
| CCCOC(=O)c1ccc(OC)c(OC)c1 | 1.25 | – | 12.5 µg/mL (≈ 55.7 µM) | 1.2 | – | 14 µg/mL (≈ 62.4 µM) | 1.2 | – | 14 µg/mL (≈ 62.4 µM) | 1.1 | – | 18 µg/mL (≈ 80.3 µM) | 0.98 | – | 24 µg/mL (≈ 107 µM) |
| COc1ccc(C(=O)OC(C)C)cc1OC | 1.2 | – | 14 µg/mL (≈ 62.4 µM) | 1.2 | – | 14 µg/mL (≈ 62.4 µM) | 1.25 | – | 12.5 µg/mL (≈ 55.7 µM) | 1.35 | – | 10 µg/mL (≈ 44.6 µM) | 1.01 | – | 22 µg/mL (≈ 98.1 µM) |
| COc1ccc(NC(=O)c2ccc(OC)c(OC)c2)cc1 | 1.18 | – | 19 µg/mL (≈ 66.1 µM) | 1.38 | – | 12 µg/mL (≈ 41.8 µM) | 1.4 | – | 11.5 µg/mL (≈ 40 µM) | 1.36 | – | 12.5 µg/mL (≈ 43.5 µM) | 1.2 | – | 18 µg/mL (≈ 62.6 µM) |
| COc1ccc(C(=O)O)cc1OC [VERATRIC ACID] | 1.06 | – | 16 µg/mL (≈ 87.8 µM) | 1.31 | – | 9 µg/mL (≈ 49.4 µM) | 1.11 | – | 14 µg/mL (≈ 76.8 µM) | 1.22 | – | 11 µg/mL (≈ 60.4 µM) | 1.01 | – | 18 µg/mL (≈ 98.8 µM) |
| COc1ccc(C(=O)Nc2cccc([N+](=O)[O-])c2)cc1OC | 1.36 | – | 13 µg/mL (≈ 43 µM) | 1.46 | – | 10.5 µg/mL (≈ 34.7 µM) | 1.36 | – | 13 µg/mL (≈ 43 µM) | 1.27 | – | 16 µg/mL (≈ 52.9 µM) | 1.22 | – | 18 µg/mL (≈ 59.5 µM) |
| COc1ccc(C(=O)Nc2ccc(C)cc2)cc1OC | 1.2 | – | 17 µg/mL (≈ 62.7 µM) | 1.31 | – | 13 µg/mL (≈ 47.9 µM) | 1.35 | – | 12.5 µg/mL (≈ 46.1 µM) | 1.32 | – | 13 µg/mL (≈ 47.9 µM) | 1.15 | – | 18.5 µg/mL (≈ 68.2 µM) |
| COc1ccc(C(=O)Nc2ccccc2C)cc1OC | 1.16 | – | 18.5 µg/mL (≈ 68.2 µM) | 1.26 | – | 15 µg/mL (≈ 55.3 µM) | 1.4 | – | 11 µg/mL (≈ 40.5 µM) | 1.31 | – | 13 µg/mL (≈ 47.9 µM) | 1.2 | – | 17 µg/mL (≈ 62.7 µM) |
| COc1ccc(C(=O)N(CCO)CCO)cc1OC | 1.21 | – | 16.5 µg/mL (≈ 61.3 µM) | 1.31 | – | 12.5 µg/mL (≈ 46.4 µM) | 1.36 | – | 12 µg/mL (≈ 44.6 µM) | 1.31 | – | 12.5 µg/mL (≈ 46.4 µM) | 1.21 | – | 16.5 µg/mL (≈ 61.3 µM) |
| OC(Cn1cncn1)(Cn1cncn1)c1ccc(F)cc1F [FLUCONAZOLE] | – | – | – | – | – | – | 2.64 | – | – | 2.64 | – | – | – | – | – |
